Reference: ChEMBL document CHEMBL1125220 (J Med Chem, 1991)

What was measured:
[1] = molecular target: Glutamate receptor ionotropic, NMDA 2C (Rattus norvegicus, UniProt Q00961); experiment: (§1) Compound was tested for its affinity towards PCP receptor in rat brain membrane [3H]MK-801 as radioligand; assay type: cell membranes
D(2) dopamine receptor [2] = molecular target: T1, D(2) dopamine receptor (Rattus norvegicus, UniProt P61169); experiment: Compound was tested for its binding affinity towards dopamine receptor D2 by using [3H]domperidone as radioligand
T1 sequence (P61169 whole entry): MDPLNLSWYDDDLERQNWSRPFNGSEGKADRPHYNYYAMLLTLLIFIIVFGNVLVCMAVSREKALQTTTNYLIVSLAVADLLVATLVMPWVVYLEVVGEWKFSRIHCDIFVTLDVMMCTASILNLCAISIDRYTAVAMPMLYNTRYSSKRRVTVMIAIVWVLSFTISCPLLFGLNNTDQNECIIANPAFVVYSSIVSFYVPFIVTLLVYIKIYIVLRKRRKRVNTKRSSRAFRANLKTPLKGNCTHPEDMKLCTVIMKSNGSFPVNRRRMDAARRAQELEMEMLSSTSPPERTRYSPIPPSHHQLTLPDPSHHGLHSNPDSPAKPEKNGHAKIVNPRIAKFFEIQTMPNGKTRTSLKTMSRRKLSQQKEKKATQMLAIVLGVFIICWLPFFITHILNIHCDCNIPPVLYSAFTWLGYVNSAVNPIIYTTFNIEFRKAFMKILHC
Summary of the method: (§2)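 Rat striatal membranes from frozen tissue, washed and resuspended in 50 mM Tris-HCl with 120 mM NaCl, 5 mM KCl, 2 mM CaCl2, 1 mM MgCl2 (pH 7.4 at 37 °C). Competition binding used [3H]SCH-23390 for D1 and [3H]domperidone for D2. IC50 ± SEM from duplicate or triplicate determinations.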

D(2) dopamine receptor [3] = molecular target: T1, D(2) dopamine receptor; experiment: Compound was tested for its binding affinity towards Dopamine receptor D2 by using [3H]domperidone as radioligand
D(1A) dopamine receptor [4] = molecular target: T2, D(1A) dopamine receptor (Rattus norvegicus, UniProt P18901); experiment: Binding affinity towards Dopamine receptor D1 in rat membranes using [3H]SCH-23390 as radioligand; assay type: cell membranes
T2 sequence (P18901 whole entry): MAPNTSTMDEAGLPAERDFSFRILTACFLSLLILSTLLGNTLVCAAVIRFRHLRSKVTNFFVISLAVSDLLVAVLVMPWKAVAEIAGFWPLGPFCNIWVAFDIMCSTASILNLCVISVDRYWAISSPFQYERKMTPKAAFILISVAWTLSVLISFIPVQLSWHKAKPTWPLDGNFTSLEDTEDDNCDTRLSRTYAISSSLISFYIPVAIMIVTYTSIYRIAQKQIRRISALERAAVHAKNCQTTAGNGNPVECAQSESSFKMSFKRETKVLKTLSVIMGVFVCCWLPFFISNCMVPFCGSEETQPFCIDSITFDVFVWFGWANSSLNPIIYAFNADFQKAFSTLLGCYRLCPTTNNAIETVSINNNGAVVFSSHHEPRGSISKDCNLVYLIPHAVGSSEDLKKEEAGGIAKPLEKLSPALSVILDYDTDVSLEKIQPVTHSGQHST

D(1A) dopamine receptor [5] = molecular target: T2, D(1A) dopamine receptor; experiment: Binding affinity determined in radioreceptor binding assay by using [3H]SCH-23390 radioligand against dopamine receptor D1; summary of the method: as §2
Rattus norvegicus = species on record: Rattus norvegicus; experiment: as §1

Sequence of Glutamate receptor ionotropic, NMDA 2C (Q00961 whole entry): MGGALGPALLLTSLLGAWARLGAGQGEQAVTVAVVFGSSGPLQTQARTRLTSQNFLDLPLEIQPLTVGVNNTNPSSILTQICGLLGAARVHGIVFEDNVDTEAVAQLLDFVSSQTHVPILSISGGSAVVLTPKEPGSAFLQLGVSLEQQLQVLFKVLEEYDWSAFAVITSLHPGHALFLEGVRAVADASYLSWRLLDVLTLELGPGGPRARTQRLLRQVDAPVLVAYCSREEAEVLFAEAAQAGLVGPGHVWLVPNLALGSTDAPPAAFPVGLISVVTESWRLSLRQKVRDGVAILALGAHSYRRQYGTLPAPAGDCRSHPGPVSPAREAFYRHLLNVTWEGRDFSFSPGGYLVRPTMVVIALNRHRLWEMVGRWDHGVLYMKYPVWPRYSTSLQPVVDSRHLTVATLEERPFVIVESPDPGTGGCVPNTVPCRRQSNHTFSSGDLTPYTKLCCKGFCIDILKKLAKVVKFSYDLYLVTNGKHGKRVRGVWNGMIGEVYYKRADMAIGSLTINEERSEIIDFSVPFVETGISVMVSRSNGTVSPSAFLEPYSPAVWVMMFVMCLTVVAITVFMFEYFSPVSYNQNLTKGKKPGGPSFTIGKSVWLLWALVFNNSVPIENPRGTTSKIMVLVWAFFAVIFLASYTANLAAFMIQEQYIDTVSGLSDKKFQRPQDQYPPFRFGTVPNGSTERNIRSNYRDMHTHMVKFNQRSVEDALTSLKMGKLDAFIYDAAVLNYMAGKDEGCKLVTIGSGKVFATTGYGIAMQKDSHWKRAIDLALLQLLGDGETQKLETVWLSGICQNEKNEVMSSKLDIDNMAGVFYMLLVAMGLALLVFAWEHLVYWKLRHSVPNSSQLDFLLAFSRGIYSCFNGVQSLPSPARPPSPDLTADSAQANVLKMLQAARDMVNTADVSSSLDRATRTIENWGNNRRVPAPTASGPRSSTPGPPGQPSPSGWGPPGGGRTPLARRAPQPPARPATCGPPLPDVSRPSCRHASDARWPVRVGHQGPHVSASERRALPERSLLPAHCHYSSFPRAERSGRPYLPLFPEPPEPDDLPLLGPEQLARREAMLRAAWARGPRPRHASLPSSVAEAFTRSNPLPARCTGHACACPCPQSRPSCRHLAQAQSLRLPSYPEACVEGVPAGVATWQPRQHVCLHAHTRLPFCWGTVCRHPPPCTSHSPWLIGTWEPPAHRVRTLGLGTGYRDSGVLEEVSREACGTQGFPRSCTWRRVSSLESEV

IC50 (D(2) dopamine receptor [2]) [nM] | IC50 (D(1A) dopamine receptor [5]) [µM] | Structure (SMILES) | IC50 [1] [µM] | IC50 (D(2) dopamine receptor [3]) [nM] | IC50 (D(1A) dopamine receptor [4]) [µM] | IC50 (Rattus norvegicus) [µM]
 |  | c1ccc(CCCN2CCC(c3ccccc3)CC2)cc1 | > 10 | 335 | > 10 | 
210 | > 10 | c1ccc(CCCCCN2CCC(c3ccccc3)CC2)cc1 | > 10 |  |  | 
 |  | OC1(c2ccccc2)CCN(CCCc2ccccc2)CC1 |  | 1250 | > 10 | > 10
 |  | c1ccc(CCCCN2CCC(c3ccccc3)CC2)cc1 |  | 165 | > 10 | > 10
45 |  | c1ccc(CCCCN2CCN(c3ccccc3)CC2)cc1 | > 10 |  | 2.82 | 

Structure (SMILES) | IC50 (D(2) dopamine receptor [2]) [nM] | IC50 (D(1A) dopamine receptor [5]) [µM] | IC50 [1] [µM] | IC50 (D(2) dopamine receptor [3]) [nM] | IC50 (D(1A) dopamine receptor [4]) [µM] | IC50 (Rattus norvegicus) [µM]
c1ccc(N2CCN(CCCc3ccc4ccccc4c3)CC2)cc1 | 160 |  | > 10 |  |  | 
